Screening results (PubChem BioAssay)
CHO parental Ca: counter-screen for OX1R antagonists: effect in parental CHO cells; parental CHO-K1, ATP-induced calcium, Fluo-8 fluorescence; inhibition, % at 5.6 µM; actives 0.63% (n = 330,000);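 active = inhibition above that plate's mean sample inhibition plus 3 SD, cut at about 26% in these data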;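 note: 0% = ATP-challenged DMSO wells and 100% = DMSO wells without ATP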
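Assay system: untransfected parental CHO cell line. Also added: ATP agonist challenge. Dosing: one dose, 5.6 µM nominal. Measured by: Fluo-8 fluorescence. Read-out: % inhibition. Benchmarks: ATP wells versus no-ATP DMSO wells. Repeats: no replicates.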
OX1R antag-1: blocks the human orexin 1 receptor; actives 1.8% (n = 330,000); inhibition, % at 6.6 µM; OX1R-expressing cells, FRET antagonist read-out; O43613; in the data active = inhibition mostly above about 38%, no sharp cut-off; inactive = mostly below about 40%;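 note: 0% = agonist challenge alone and 100% = reference antagonist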
Target sequence (O43613 whole entry, looked up): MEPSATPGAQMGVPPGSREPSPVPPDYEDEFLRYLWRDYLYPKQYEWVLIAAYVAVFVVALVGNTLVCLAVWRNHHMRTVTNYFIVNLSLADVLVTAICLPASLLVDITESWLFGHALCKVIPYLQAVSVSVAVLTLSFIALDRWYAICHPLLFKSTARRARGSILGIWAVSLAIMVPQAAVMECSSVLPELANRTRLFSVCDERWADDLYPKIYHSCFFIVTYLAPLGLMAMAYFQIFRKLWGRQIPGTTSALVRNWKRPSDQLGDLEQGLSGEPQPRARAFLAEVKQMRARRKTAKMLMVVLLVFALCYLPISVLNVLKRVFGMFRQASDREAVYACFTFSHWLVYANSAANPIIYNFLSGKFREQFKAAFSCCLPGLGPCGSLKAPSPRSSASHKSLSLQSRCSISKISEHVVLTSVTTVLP
GalR3 antagonist: human GalR3 antagonism. inhibition, % at 3 µM. O60755. AID 651719. actives 0.44% (n = 360,000). HEK293 GalR3-CNG cAMP membrane potential fluorescence; galR3 body fused to GalR1 C-terminus;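 active = inhibition above the screen-wide average plus 3 SD, cut at about 13% in these data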;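 note: forskolin and galanin both at EC90 stimulate the cells; cAMP rise reported by CNG channel membrane potential dye signal; 0% = forskolin plus galanin with DMSO and 100% = forskolin alone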
TAAR1 antag: human TAAR1 antagonism. Q96RJ0. CHO RD-HGA16 TAAR1, Fluo-8 calcium fluorescence, antagonist. inhibition, % at 3 µM. actives 1.5% (n = 360,000);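 active = inhibition above a per-plate cutoff, the mean inhibition of test compounds on that plate plus 3 SD, cut at about 49% in these data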;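 note: 0% = DMSO plus EC80 beta-PEA response and 100% = DMSO alone without agonist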
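Assay system: CHO-derived RD-HGA16 cells stably expressing human TAAR1 plus Gα16. Timing: 140 s kinetic read after compound, 140 s after agonist. Technique: kinetic Fluo-8 calcium fluorescence measurement. Measure: % inhibition of agonist calcium response.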
TAAR1 agonist: agonists of human TAAR1. CHO RD-HGA16 TAAR1, Fluo-8 calcium fluorescence; vehicle wells 0%, saturating PEA agonist 100%. Q96RJ0. activation, % at 3 µM. AID 624467. actives 0.99% (n = 360,000);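 active = activation above the mean activation of all test compounds in the run plus 3 SD, cut at about 38% in these data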
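Test system: RD-HGA16 (CHO) cells co-expressing Gα16 and hTAAR1 | Doses: Single dose, 3 µM | Schedule: 17-24 h seeding, 75 min 37 °C dye, 30 min RT | Evaluation: % activation from peak over basal fluorescence ratio, DMSO-to-PEA scaled | Technique: Kinetic Fluo-8 calcium fluorescence | Benchmarks: Low control DMSO, high control PEA (EC100)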
OX1R antag-2: blocks the human orexin 1 receptor | O43613 | CHO/OX1R cells, Fluo-8 calcium fluorescence, orexin A | inhibition, % at 5 µM | actives 0.43% (n = 330,000) | AID 434989;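 active = inhibition above its plate's threshold, mean inhibition of all tested compounds on the plate plus 3 SD, cut at about 37% in these data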;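 note: 0% = orexin A challenge wells and 100% = SB-334867-A antagonist wells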
The depositor's hits bear a star; . = no result shown. Most compounds without a hit are left out; they make up all but 4.2% or so of the library.

SMILES	CHO parental Ca	OX1R antag-1	GalR3 antagonist	TAAR1 antag	TAAR1 agonist	OX1R antag-2
COc1cc(/C=N/NC(=O)c2cccc(NC(=O)c3ccccc3C)c2)ccc1O	-5	11	-6	61*	15	-1
CCOc1ccc(NC(=O)Nc2cccn(Cc3ccccc3)c2=O)cc1	-14	23	-8	-6	4	-2
CC(C)(C)OC(=O)NCc1ccc(NC(=O)c2nc[nH]c2C(=O)NCCCCCCNC(=O)c2[nH]cnc2C(=O)Nc2ccc(CNC(=O)OC(C)(C)C)cc2)cc1	-5	5	-8	-7	2	-5
COc1ccc(-c2[nH]c3ccccc3c2SCCNC(=O)c2cc3ccccc3oc2=O)cc1	-9	42*	.	37	5	-16
O=C(Nc1cccnc1)c1cc(-c2cc(Cl)ccc2O)n[nH]1	-18	67*	0	-14	27	-16
C=C(C)CN(CC)C(=O)CSc1ccc(S(=O)(=O)N2CCN(Cc3ccccc3)CC2)cn1	-28	9	-3	16	-2	-6
COc1cccc(/C=N/NC(=O)c2cc3c(OC)c(OC)ccc3[nH]2)c1OC	.	.	-4	43	21	.
CCn1c2ccccc2c2nnc(SCC(=O)c3ccccc3)nc21	-21	21	-3	13	7	-17
CC1(c2cccc(Br)c2)NC(=O)N(CC(=O)N2CCN(C(=O)c3ccco3)CC2)C1=O (stereo unspecified)	-3	5	-6	-2	2	-9
COc1cc(NC(=O)c2cc3ccccc3cc2O)c(OC)cc1Cl	36*	34*	-9	49*	5	13
C(CCCN1CCCCC1)CCN1CCCCC1	0	3	-2	-10	0	-6
CCN1CCN(c2ccc(Nc3ccnc4ccccc34)cc2)CC1	-7	30*	-6	-5	1	-16
CCOc1ccc(CCN2C(=O)C(=O)N([C@@H](CC(C)C)CN3CCC[C@@H]3CN3C(=O)C(=O)NC[C@@H]3Cc3ccccc3)C[C@@H]2Cc2ccc(O)cc2)cc1	.	.	-3	9	3	.
Cc1ccc(C(=O)OCC(=O)Nc2ccccc2)cc1NC(=O)c1ccco1	-14	9	-3	5	6	-21
Cc1cc(C(=O)CN2CCC(C)CC2)c(C)n1-c1ccccc1F	-10	10	3	-12	4	-18
CC1Cc2ccccc2N1C(=O)CSc1nc2c(c(=O)n(C)c(=O)n2C)n1Cc1ccccc1 (stereo unspecified)	-31	37	4	52*	17	-22
O=C(C1=C(O)C(=O)N(CCN2CCOCC2)C1c1ccccn1)c1cccs1 (stereo unspecified)	3	59*	2	-5	8	-5
CC(=O)OCC1O[C@@H](O[C@@H]2C[C@H]3C(C)(C)[C@H](OC(C)=O)CC[C@]3(C)[C@H]3CC[C@]45C[C@]4(CC[C@H]5[C@@H](C)C[C@@H](O)[C@H](O)C(C)(C)O)[C@@]32C)[C@H](O)[C@@H](O)[C@@H]1O (stereo partly specified)	100*	23	.	.	.	67*
COc1cccc(-c2c(C#N)c(N)nc3c2c(=O)nc2sccn23)c1	-4	23	.	.	.	-3
COc1ccc(-c2cccc3c4c([nH]c23)[C@@H]2C[C@H]3[C@@H](C(=O)N2CC4)[C@H](C)ON3C)cc1	.	.	-6	3	2	.
O=c1[nH][nH]c(=O)c2cc([N+](=O)[O-])ccc12	-7	52*	-4	-5	2	-14
COC(=O)c1cccc(CC2(C)C(=O)Nc3ccc(OC(F)(F)F)cc32)c1 (stereo unspecified)	.	.	-5	-40	-1	.
Clc1ccc(Cc2ccc(SCc3ccccc3)nn2)c(Cl)c1	1	16	-5	50*	15	-21
CC(C)C[C@H](NC(=O)c1[nH]cnc1C(=O)N[C@H](C)c1ccccc1)C(=O)OC(C)(C)C	-14	9	-6	12	-1	-56
N#Cc1nc(-c2ccc(OCc3ccccc3)cc2)oc1NCc1cccnc1	54*	61	-5	6	0	45*
SMILES	CHO parental Ca	OX1R antag-1	GalR3 antagonist	TAAR1 antag	TAAR1 agonist	OX1R antag-2
COc1ccccc1CNC(=O)c1ccc(CS(=O)(=O)c2ccccc2C)o1	-11	31	2	27	22	-11
CC1(c2ccccc2Cl)NC(=O)N(CC(=O)N2c3ccccc3NC(=O)C2(C)C)C1=O (stereo unspecified)	-16	-1	-5	7	3	-1
CCO[C@H]1OC(C(=O)NC2CC2)=C[C@@H](c2ccc(C(F)(F)F)cc2)[C@@H]1CCCO	-1	23	-3	15	10	-18
COc1ccccc1C(CC(=O)c1ccccc1)C(=O)c1ccccc1 (stereo unspecified)	.	.	-7	73*	6	.
COc1ccc(-n2nc(C(=O)NCC(=O)N3CCN(c4ccccc4OC)CC3)c3ccccc3c2=O)cc1OC	-7	15	-8	52*	13	-1
CCOC(=O)c1c(S(=O)(=O)N2c3ccccc3CC2C)c(C)n(C)c1C (stereo unspecified)	-14	19	-5	-6	-2	-25
O=C(Nc1cccc(-c2nc3ccccc3s2)c1)C1=COCCO1	-25	75*	-5	7	3	1
CCCCc1c(-c2ccccc2OC)ncn1Cc1cccc(-c2ccccc2)c1	.	.	-2	51*	8	.
Cc1ccc(S(=O)(=O)Nc2nc3ccccc3nc2NCC2CCCO2)c(C)c1 (stereo unspecified)	-9	10	0	-44	-1	-16
COc1ccc(OC)c(S(=O)(=O)Oc2ccc(N)c3ccccc23)c1	-3	43*	-7	-22	1	-13
CC(C)(C)c1csc(Sc2ncccc2[N+](=O)[O-])n1	-11	11	-1	-19	-2	-26
COc1cc(CCCN2C(=S)NC[C@@H]2CCCCN)cc(OC)c1OC	4	34	-4	-3	2	-14
COc1cc(C(=O)OCCCc2cc3ccccc3c(=O)o2)cc(OC)c1OC	-21	15	-9	3	4	-17
CC(CC12CC3CC(CC(C3)C1)C2)NCc1ccccc1O (stereo unspecified)	-17	6	-13	1	39*	-20
CCc1ccc(Nc2n[n+](-c3ccccc3)c(-c3c(Cl)cccc3Cl)s2)cc1	93*	36	-7	92*	59*	103*
COc1ccccc1NC(=O)Nc1nnc(CC(=O)Nc2ccccc2)s1	14	6	-5	0	3	-1
CCCCCCCC(=O)N/N=C/c1ccc([N+](=O)[O-])o1	-2	37	-2	4	0	-21
C/C(=N\N=c1/sc2ccccc2n1C)c1ccccn1	-23	62*	-5	-30	2	-6
CCCCC(=O)Nc1nnc(SCC(=O)NC2CC2)s1	-5	10	-7	1	0	6
O=C(NCC(c1ccco1)N1CCOCC1)c1ccc([N+](=O)[O-])cc1 (stereo unspecified)	-9	67*	2	-9	4	-4
COc1ccc(CNC(=O)CN2C(=O)NC(c3ccccc3)(c3ccccc3)C2=O)cc1	-21	15	-8	20	-1	-1
COc1ccccc1C(=O)C1Nc2ccccc2-c2nnc(SC)nc2O1 (stereo unspecified)	-12	50*	-4	0	9	-16
COc1ccc(CCNC(=O)CN2C(=O)NC(c3ccccc3)(c3ccccc3)C2=O)cc1	-16	36*	-6	22	9	24
O=c1oc(C2(O)CCCCC2)cc2ccc(-c3ccc4[nH]ccc4c3)cc12	5	8	-10	-4	22	-15
